Data taken from ChEMBL document CHEMBL1159317, “Flavonoids from Ulex airensis and Ulex europaeus ssp. europaeus” (J Nat Prod, 2002).
Activity calls are given as the source filed them. No cut-off for these calls is given here.

Key:
Cladosporium cucumerinum [1] = test: Antifungal activity against Cladosporium cucumerinum CCMI 206 at 100 ug by bioautographic TLC bioassay; type: functional, organism-based
Outline: (§1)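 Bioautography on developed TLC plates against the fungus C. cucumerinum strain CCMI 206, obtained from the CCMI culture collection. Procedure followed Homans and Fuchs.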

Cladosporium cucumerinum [2] = test: Induction of growth of Cladosporium cucumerinum CCMI 206 at 100 ug by bioautographic TLC bioassay; type: functional, organism-based; outline: as §1

SMILES | Activity (Cladosporium cucumerinum [1]) | Activity (Cladosporium cucumerinum [2])
CC1(C)C=Cc2c(cc(O)c3c(=O)cc(-c4ccc(O)cc4)oc23)O1 | inactive | –
CC1(C)C=Cc2c(cc3occ(-c4ccc(O)cc4)c(=O)c3c2O)O1 | inactive | –
COc1cc2c(cc1O)[C@@H]1Oc3cc4c(cc3[C@@H]1CO2)OCO4 | – | Active
COc1cc2c(cc1OC)[C@@H]1Oc3cc4c(cc3[C@@H]1CO2)OCO4 | Active | –
CC1(C)C=Cc2c(ccc(-c3coc4cc(O)cc(O)c4c3=O)c2O)O1 | Active | –
CC(C)=CCc1c(O)cc2occ(-c3ccc4c(c3)C=CC(C)(C)O4)c(=O)c2c1O | inactive | –
CC1(C)C=Cc2cc(-c3coc4cc5c(c(O)c4c3=O)CC(C(C)(C)O)O5)ccc2O1 (configuration not stated) | inactive | –
COc1c(O)cc2c(c1OC)OC[C@H]1c3cc4c(cc3O[C@@H]21)OCO4 | – | Active
CC1(C)C=Cc2cc(-c3coc4cc5oc(C(C)(C)O)cc5c(O)c4c3=O)ccc2O1 | inactive | –
COc1cc(O)c2c(=O)c(-c3ccc(O)c(CC=C(C)C)c3)coc2c1CC=C(C)C | Active | –
CC(C)=CCc1cc(-c2coc3cc(O)c(CC=C(C)C)c(O)c3c2=O)ccc1O | inactive | –
COc1cc2c(cc1C1COc3cc(O)ccc3C1=O)OCO2 (configuration not stated) | Active | –
